{
  "source": "BindingDB's records for doi:10.1021/jm0100741",
  "about": "(Tohoku University, 2001)",
  "key": {"[1]": {"target": "Dual specificity protein phosphatase 3 (Homo sapiens, UniProt P51452)", "sequence (P51452 whole entry)": "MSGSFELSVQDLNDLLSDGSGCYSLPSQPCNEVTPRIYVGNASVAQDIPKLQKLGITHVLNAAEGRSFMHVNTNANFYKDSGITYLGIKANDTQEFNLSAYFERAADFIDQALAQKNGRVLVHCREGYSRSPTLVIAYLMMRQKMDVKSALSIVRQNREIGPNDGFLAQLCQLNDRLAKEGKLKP", "assay": "Inhibitory activity against vaccinia VH1-related phosphatase (VHR)", "summary_of_the_method": "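Recombinant VHR expressed in E. coli and purified, used at 0.6 μM with 10 mM pNPP substrate in 50 mM succinate, 1 mM EDTA, 150 mM NaCl, pH 6.0, ± compound. Incubated 3 min at 37 °C, stopped with 1 N NaOH, and activity read as absorbance change at 405 nm.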"}, "[2]": {"target": "T1, M-phase inducer phosphatase 2 (Mus musculus, UniProt P30306)", "T1 sequence (P30306 whole entry)": "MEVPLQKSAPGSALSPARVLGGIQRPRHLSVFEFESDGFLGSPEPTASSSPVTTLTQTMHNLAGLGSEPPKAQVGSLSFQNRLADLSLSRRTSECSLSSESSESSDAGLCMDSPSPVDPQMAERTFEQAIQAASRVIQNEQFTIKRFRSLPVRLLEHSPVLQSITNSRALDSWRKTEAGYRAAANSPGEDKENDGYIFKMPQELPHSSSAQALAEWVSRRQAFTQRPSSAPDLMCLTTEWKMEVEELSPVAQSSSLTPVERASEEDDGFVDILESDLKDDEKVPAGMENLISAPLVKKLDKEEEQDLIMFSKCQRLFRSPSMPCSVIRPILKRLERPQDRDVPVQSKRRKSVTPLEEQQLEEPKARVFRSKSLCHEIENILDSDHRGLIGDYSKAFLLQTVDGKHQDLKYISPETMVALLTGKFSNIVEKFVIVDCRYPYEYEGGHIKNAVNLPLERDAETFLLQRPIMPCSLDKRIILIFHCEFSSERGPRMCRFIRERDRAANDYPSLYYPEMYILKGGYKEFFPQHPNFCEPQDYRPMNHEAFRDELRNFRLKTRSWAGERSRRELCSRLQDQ", "assay": "Inhibitory activity against cell division cycle 25B"}},
  "data": [
    {"compound": "CC(C)=CCCC(C)CCOC(=O)c1c(O)oc(CO)c1O", "note": "(stereo unspecified) [4-Hydroxy-5-hydroxymethyl-2-oxo-2,5-dihydro-furan-3-carboxylic acid 3,7-dimethyl-oct-6-enyl ester]", "values": [
      {"measurement": "IC50", "setting": "[1]", "result": "> 250", "unit": "µM"},
      {"measurement": "IC50", "setting": "[2]", "result": "> 125", "unit": "µM"}
    ]},
    {"compound": "O=C(OCc1ccccc1)c1c(O)oc(CO)c1O", "note": "[4-Hydroxy-5-hydroxymethyl-2-oxo-2,5-dihydro-furan-3-carboxylic acid benzyl ester]", "values": [
      {"measurement": "IC50", "setting": "[1]", "result": "> 250", "unit": "µM"},
      {"measurement": "IC50", "setting": "[2]", "result": "> 125", "unit": "µM"}
    ]},
    {"compound": "O=C(OC1CCCCC1)c1c(O)oc(CO)c1O", "note": "[4-Hydroxy-5-hydroxymethyl-2-oxo-2,5-dihydro-furan-3-carboxylic acid cyclohexyl ester]", "values": [
      {"measurement": "IC50", "setting": "[1]", "result": "> 250", "unit": "µM"},
      {"measurement": "IC50", "setting": "[2]", "result": "> 125", "unit": "µM"}
    ]}
  ]
}
